KCNK9 block = blocks the human KCNK9 two-pore domain potassium channel. Q9NPC2. HEK293 KCNK9, FluxOR thallium flux fluorescence; active compounds read low. B-score at 10 µM. 310,000 tested, 1.2% active. AID 488922;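 active = ratio B-score over 3 SD below the library mean, with starting fluorescence within 5 SD of its mean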;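 also: negative B-score means less thallium flux so channel inhibition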
KCNQ1 pot = human KCNQ1 channel potentiation or activation; P51787; AID 2648; CHO-K1 KCNQ1, thallium flux FluxOR fluorescence; active compounds read high; B-score at 10 µM; 310,000 tested, 0.35% active;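 active = fluorescence ratio B-score, a plate-corrected score, at least three library SD, with initial intensity B-score within 5 SD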
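Assay system: CHO-K1 cells stably expressing KCNQ1. Medium: assay buffer for compound exposure, DMSO matched across wells. Timing: 37 °C overnight plating, 90-min dark dye load, 20-min compound pretreatment. Signal: kinetic FluxOR fluorescence, 10 s baseline plus 110 s post-stimulus.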
hERG protect = shields human hERG channel from block by proarrhythmic agents; Q12809; CHO-hERG, FluxOR thallium flux, dofetilide IC70 present; activation (rescue from dofetilide block), less the hit threshold, % at 10 µM; 310,000 tested, 0.51% active;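 active = activation above the mean of controls blocked by dofetilide plus 5 SD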;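 also: thallium influx through hERG after potassium depolarization seen as dye fluorescence rise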
Target sequence (Q12809 whole entry, looked up): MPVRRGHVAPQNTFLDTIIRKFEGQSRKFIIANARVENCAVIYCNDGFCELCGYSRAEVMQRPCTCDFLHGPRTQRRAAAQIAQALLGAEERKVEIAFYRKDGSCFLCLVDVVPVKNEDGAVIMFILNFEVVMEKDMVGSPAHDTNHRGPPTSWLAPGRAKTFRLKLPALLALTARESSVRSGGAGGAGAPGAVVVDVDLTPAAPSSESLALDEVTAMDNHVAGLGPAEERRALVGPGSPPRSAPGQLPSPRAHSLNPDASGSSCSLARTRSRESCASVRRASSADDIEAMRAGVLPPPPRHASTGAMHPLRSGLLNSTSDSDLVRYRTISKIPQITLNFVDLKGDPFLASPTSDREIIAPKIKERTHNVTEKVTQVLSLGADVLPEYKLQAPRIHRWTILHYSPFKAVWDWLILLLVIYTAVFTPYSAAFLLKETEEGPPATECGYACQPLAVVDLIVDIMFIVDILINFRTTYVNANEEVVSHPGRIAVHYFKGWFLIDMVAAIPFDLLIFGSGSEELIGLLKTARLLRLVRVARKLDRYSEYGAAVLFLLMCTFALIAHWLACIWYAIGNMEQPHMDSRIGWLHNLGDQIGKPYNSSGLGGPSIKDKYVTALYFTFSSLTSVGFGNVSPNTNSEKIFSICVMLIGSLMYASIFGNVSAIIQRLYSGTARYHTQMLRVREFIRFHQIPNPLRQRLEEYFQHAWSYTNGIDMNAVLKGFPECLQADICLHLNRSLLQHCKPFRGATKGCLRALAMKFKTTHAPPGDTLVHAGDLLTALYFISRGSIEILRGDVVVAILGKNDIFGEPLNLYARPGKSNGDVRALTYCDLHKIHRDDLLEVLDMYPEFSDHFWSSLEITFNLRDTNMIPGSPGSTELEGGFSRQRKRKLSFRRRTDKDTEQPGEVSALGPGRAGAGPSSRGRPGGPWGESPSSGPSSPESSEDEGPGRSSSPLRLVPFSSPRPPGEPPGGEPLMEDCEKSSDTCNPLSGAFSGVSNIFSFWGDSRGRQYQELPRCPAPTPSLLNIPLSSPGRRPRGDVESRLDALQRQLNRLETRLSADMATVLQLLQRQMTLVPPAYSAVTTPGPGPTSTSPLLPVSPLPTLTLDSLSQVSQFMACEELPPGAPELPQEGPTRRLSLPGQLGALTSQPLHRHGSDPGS
KCNQ1 block = blocks the human KCNQ1 potassium channel; P51787; CHO-K1 KCNQ1, FluxOR thallium flux fluorescence; active compounds read high; B-score at 10 µM; 310,000 tested, 1.3% active;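 active = compounds whose thallium flux B-score, printed positive for inhibition, exceeds three library SD while starting fluorescence stays within three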;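 also: channel opened by potassium depolarization with thallium stimulus after 20 min compound exposure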
KCNK3 block = human KCNK3 channel inhibition, primary screen. B-score at 10 µM. 340,000 tested, 0.84% active. O14649. CHO-KCNK3 thallium flux, FluxOR fluorescence; active compounds read low;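 active = B-score under library mean minus 4 SD, starting fluorescence ratio at most library mean plus 5 SD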;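 also: more negative B-score means stronger inhibition of thallium flux through KCNK3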
KCNK3 inh conf = confirmation of human KCNK3 two-pore domain potassium channel inhibitors. shares compounds with KCNK3 block. CHO-KCNK3 thallium flux, FluxOR fluorescence; 0% buffer, 100% carvedilol maximal block. ratio percent of control, % at 10 µM. 2,400 tested, 99% active. AID 651638;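 active = ratio percent of control, averaged over triplicates, above buffer control mean plus 5 SD, cut at about 64% in these data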;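 also: ratio is the fluorescence rise from min to max over baseline after thallium stimulus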
KCNK3 noninduced = KCNK3 inhibitor counter-screen hit in non-induced cells; shares compounds with KCNK3 block; non-induced KCNK3 parental cells, FluxOR thallium flux; active compounds read low; thallium flux ratio (lower = more inhibition) at 10 µM; 2,400 tested, 40% active; AID 651747;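 active = thallium flux ratio, averaged over three wells, more than 5 SD below the buffer control mean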;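 also: host cells are CHO cells without KCNK3 induction; ratio is peak minus trough fluorescence over baseline then normalized to buffer controls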
The depositor's hits bear a star. Only some compounds are listed: those with a hit (about 3.1% of all), similar ones and a draw of the others.

`Cc1ccc(C)c(N2CCN(C(=O)CCc3nc(-c4ccccc4)no3)CC2)c1` gave KCNK3 block inactive.
COc1ccc(C(=O)C2CCCN(S(=O)(=O)c3ccc(C(C)=O)cc3)C2)c(C)c1 (centres undefined) was read as KCNK9 block inactive, KCNQ1 pot inactive, hERG protect -8, KCNQ1 block inactive, KCNK3 block -10*, KCNK3 inh conf 120* and KCNK3 noninduced 0.15*.
For Cc1ccc(-c2nc(C(Cl)Cl)c3ccccc3n2)cc1 the results were KCNK9 block inactive, KCNQ1 pot inactive, hERG protect -10, KCNQ1 block inactive, KCNK3 block -9.2*, KCNK3 inh conf 114* and KCNK3 noninduced inactive.
S=C(NCCSCc1c(Cl)cccc1Cl)Nc1ccccc1 was read as KCNK9 block inactive, KCNQ1 pot inactive, hERG protect -8, KCNQ1 block inactive and KCNK3 block inactive.
For CCC(C)(C)n1nnnc1C(c1cc(OC)ccc1OC)N1CCN(Cc2ccccc2)CC1 (centres undefined) the results were KCNK9 block -7.6*, KCNQ1 pot inactive, hERG protect -4, KCNQ1 block inactive, KCNK3 block -11*, KCNK3 inh conf 107* and KCNK3 noninduced inactive.
Screening Cc1cccc(N2C(=O)C(Oc3ccc(Cl)cc3Cl)C2C(=O)O)c1C (centres undefined) returned KCNK9 block inactive, KCNQ1 pot inactive, hERG protect -5, KCNQ1 block inactive and KCNK3 block inactive.
For CCCCN(Cc1ccco1)C(=O)C1CCCN(c2ncnc3c2nc2n3CCCCC2)C1 (centres undefined) the results were KCNK9 block inactive, KCNQ1 pot inactive, hERG protect -15, KCNQ1 block inactive, KCNK3 block -11*, KCNK3 inh conf 97* and KCNK3 noninduced inactive.
COc1ccc(NC(=O)CN(C)C(=O)CCCNC(=O)c2ccc(Cl)cc2)cc1 was read as KCNK9 block inactive, KCNQ1 pot inactive, hERG protect -16, KCNQ1 block inactive and KCNK3 block inactive.
`CN(C)c1ccc(N=Nc2ccccc2C(=O)OCC(=O)N2CCCC2)cc1` gave KCNK9 block inactive, KCNQ1 pot inactive, hERG protect -6, KCNQ1 block inactive and KCNK3 block inactive.
For O=C(NC(=S)Nc1ccc(Cc2ccncc2)cc1)c1ccccc1 the results were KCNK9 block inactive, KCNQ1 pot inactive, hERG protect -4, KCNQ1 block inactive and KCNK3 block inactive.
`Cc1noc(C)c1COc1cccc(C(=O)Oc2ccc3c(c2)OCO3)c1` gave KCNK9 block inactive, KCNQ1 pot inactive, hERG protect -11, KCNQ1 block inactive, KCNK3 block -8.8*, KCNK3 inh conf 96* and KCNK3 noninduced inactive.
For O=C(OCCOc1ccc(Br)cc1)c1ccc(Cl)nc1 the results were KCNK9 block inactive, KCNQ1 pot inactive, hERG protect -7, KCNQ1 block inactive, KCNK3 block -11*, KCNK3 inh conf 69* and KCNK3 noninduced inactive.
For Cc1csc(NC(=O)CSc2nnc(NC(=O)NC(C)(C)C)s2)n1 the results were KCNK9 block inactive, KCNQ1 pot inactive, hERG protect -14, KCNQ1 block inactive and KCNK3 block inactive.
`Cc1ccc(NC(=S)c2nc3ccccc3s2)cc1` gave KCNK9 block inactive, KCNQ1 pot inactive, hERG protect 3, KCNQ1 block inactive and KCNK3 block inactive.
For O=c1c(-c2ccccc2)c(-c2ccccc2)oc2cc(O)cc(O)c12 the results were KCNK9 block inactive, KCNQ1 pot inactive, hERG protect -14, KCNQ1 block 13*, KCNK3 block -9*, KCNK3 inh conf 112* and KCNK3 noninduced inactive.
COc1ccc(OC)c(-c2csc(N(CC3CCCO3)C(=O)C3CCCCC3)n2)c1 (centres undefined) was read as KCNK9 block inactive, KCNQ1 pot inactive, hERG protect -9, KCNQ1 block inactive, KCNK3 block -9.5*, KCNK3 inh conf 93* and KCNK3 noninduced inactive.
Screening CC(=O)Nc1cc(C(=O)OC(C(=O)c2ccccc2)c2ccccc2)ccc1C (centres undefined) returned KCNK9 block inactive, KCNQ1 pot inactive, hERG protect -19, KCNQ1 block inactive, KCNK3 block -10*, KCNK3 inh conf 79* and KCNK3 noninduced inactive.
Screening O=C(CSCc1cccc(Cl)c1)NCc1ccc2c(c1)OCO2 returned KCNK9 block inactive, KCNQ1 pot inactive, hERG protect -11, KCNQ1 block inactive and KCNK3 block inactive.
Screening Cn1c(-c2c(N)n(CCc3ccccc3)c3nc4ccccc4nc23)nc2ccccc21 returned KCNK9 block -7.8*, KCNQ1 pot inactive, hERG protect -19, KCNQ1 block 13*, KCNK3 block -8.8*, KCNK3 inh conf 158* and KCNK3 noninduced 0.1*.
Screening COc1cc(-c2noc(C)c2C(=O)NCCCN2CCOCC2)cc(OC)c1OC returned KCNK3 block inactive.
For Fc1ccccc1C1c2cccn2CCN1C(=S)Nc1ccc(Br)cc1 (centres undefined) the results were KCNK9 block inactive, KCNQ1 pot inactive, hERG protect -17, KCNQ1 block 7*, KCNK3 block -15*, KCNK3 inh conf 132* and KCNK3 noninduced 0.12*.
COc1ccc(OCc2cccc(C(=O)Nc3ccc(CN4CCCCC4)cc3)c2)cc1 was read as KCNK9 block inactive, KCNQ1 pot inactive, hERG protect -13, KCNQ1 block inactive and KCNK3 block inactive.
c1ccc(CCNc2ncnc3scc(C4COc5ccccc5O4)c23)cc1 (centres undefined) was read as KCNK9 block inactive, KCNQ1 pot inactive, hERG protect -18, KCNQ1 block inactive, KCNK3 block -9.1*, KCNK3 inh conf 127* and KCNK3 noninduced 0.12*.
For CCCCN=C1CC(C)(C)CC(=O)/C1=C(/O)CCC the results were KCNK9 block inactive, KCNQ1 pot inactive, hERG protect -10, KCNQ1 block inactive, KCNK3 block -11*, KCNK3 inh conf 100* and KCNK3 noninduced inactive.
CC(Oc1cccc(Cl)c1)C(=O)Nc1ccccc1N1CCCC1 (centres undefined) was read as KCNK9 block inactive, KCNQ1 pot inactive, hERG protect -18, KCNQ1 block inactive, KCNK3 block -8.8*, KCNK3 inh conf 124* and KCNK3 noninduced inactive.
